Experiments:
[1] = Inhibitory concentration required to reduce cell number to 50% of control cultures in JLc(Jurkat human leukemia); type: functional
Method in brief: (§1)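 Murine P388 leukemia, Lewis lung carcinoma (LL), and human Jurkat leukemia (JLC) cells, plus amsacrine- and doxorubicin-resistant Jurkat derivatives (JLA, JLD), were grown with drug. Seeding per well was 4.5×10^3 (P388), 10^3 (LL) and 3.75×10^3 (Jurkat). Exposure was 3 days (P388) or 4 days (others). Growth was read by [3H]TdR uptake (P388) or sulforhodamine assay. IC50 is the drug concentration (nM) halving cell number versus controls. Ratios are JLA/JLC and JLD/JLC IC50. Independent assays were run in duplicate.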

[2] = tested on: Lewis lung carcinoma cell line; assay: Inhibitory concentration required to reduce cell number to 50% of control cultures in LL(Lewis lung carcinoma cell line); type: functional, cell-based; settings: Mus musculus; method in brief: as §1
P388 = assay: Inhibitory concentration required to reduce cell number to 50% of control cultures in P388 (murine leukemia cell line); type: functional, cell-based; settings: Mus musculus; method in brief: as §1
[3] = Ratio of IC50 values obtained from Jurkat lines, (JLa /JLc); type: functional, Homo sapiens; method in brief: as §1
[4] = Ratio of IC50 values obtained from Jurkat lines, (JLd /JLc); type: functional, Homo sapiens; method in brief: as §1
HT-29 [5] = assay: Inhibitory concentration required to reduce cell growth to 50% of control cultures in the HT-29 human cell line; type: functional
MCF7 = assay: Inhibitory concentration required to reduce cell growth to 50% of control cultures in the MCF-7 human cell line; type: functional
[6] = Inhibitory concentration required to reduce cell growth to 50% of control cultures in the NCI-ADR human cell line; type: functional; settings: NCI/ADR-RES
SK-OV-3 = assay: Inhibitory concentration required to reduce cell growth to 50% of control cultures in the SKOV3 human cell line; type: functional
[7] = Average GI50 value for the drug over the whole cell line panel; type: functional
CAKI-1 = assay: Inhibitory concentration required to reduce cell growth to 50% of control cultures in the CAK1 human cell line; type: functional
HCT-116 = assay: Inhibitory concentration required to reduce cell growth to 50% of control cultures in the HTC116 human cell line; type: functional
[8] = Concentration of the drug to reduce cell number to 50% of controls in AuxB1 cell line; type: functional, cell-based
D3F = assay: Concentration of the drug to reduce cell number to 50% of controls in D3F cell line; type: functional, cell-based
HT-29 [9] = assay: Inhibitory concentration of the drug resulting in inhibition of cell growth to 50% of controls in HT-29 (human colon); type: functional, cell-based
MOLT-4 = assay: Inhibitory concentration of the drug resulting in inhibition of cell growth to 50% of controls in MOLT-4 (human leukemia); type: functional, cell-based
Mus musculus [10] = assay: In vivo activity in colon 38 model for tumor growth delay after i.p. administration of 13.3 mg/kg in C57/B1 mice; type: functional; settings: route intraperitoneal
Method in brief: (§2)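 Treatment started at about 4 mm diameter, with 5 mice per group. Hydrochloride salts in distilled water were given intraperitoneally at 0.01 mL/g, q4d × 3. Calliper measurements were taken three times weekly; volume = 0.52·a²·b. Growth delay is the time for mean tumour volume to reach 4-fold pretreatment volume.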

Mus musculus [11] = assay: In vivo activity in colon 38 model for tumor growth delay after i.p. administration of 20 mg/kg in C57/B1 mice; type: functional; settings: route intraperitoneal; method in brief: as §2
Mus musculus [12] = assay: In vivo activity in colon 38 model for tumor growth delay after i.p. administration of 8.9 mg/kg in C57/B1 mice; type: functional; settings: route intraperitoneal; method in brief: as §2
U-937 = assay: Inhibitory concentration of the drug resulting in inhibition of cell growth to 50% of controls in U937 (human leukemia); type: functional, cell-based
[13] = Ratio of IC50 values obtained from D3F-C10 and D3F cell lines; type: functional
[14] = Ratio of IC50 values obtained from CHrC5 and AuxB1 cell lines; type: functional
Mus musculus [15] = assay: In vivo activity in HT-29 model for tumor growth delay after i.p. administration of 13.3 mg/kg in nude mice; settings: route intraperitoneal
Mus musculus [16] = assay: In vivo activity in colon 38 model for tumor growth delay after i.p. administration of 30 mg/kg in C57/B1 mice; type: functional; settings: route intraperitoneal; method in brief: as §2
Mus musculus [17] = assay: In vivo activity in HT-29 model for tumor growth delay after i.p. administration of 20 mg/kg in nude mice; settings: route intraperitoneal

Cc1cccc2nc3cccc(C(=O)NCCCNCCCNCCCNC(=O)c4cccc5nc6cccc(C)c6nc45)c3nc12
IC50 [1]: 1.3 nM | IC50 [2]: 31 nM | IC50 (P388): 430 nM | Ratio [3]: 0.5 | Ratio [4]: 1

Cc1cccc2nc3cccc(C(=O)NCCCNCCCCNCCCNC(=O)c4cccc5nc6cccc(C)c6nc45)c3nc12
GI50 (HT-29 [5]): 366 nM | IC50 [1]: 8.7 nM | IC50 [2]: 112 nM | GI50 (MCF7): 74 nM | GI50 [6]: 906 nM | IC50 (P388): 880 nM | GI50 (SK-OV-3): 13600 nM | GI50 [7]: 2000 nM | Ratio [3]: 0.2 | Ratio [4]: 1.2 | GI50 (CAKI-1): 8280 nM | GI50 (HCT-116): 335 nM

CCCN(CCNC(=O)c1cccc2nc3cccc(C)c3nc12)CCN(CCC)CCNC(=O)c1cccc2nc3cccc(C)c3nc12
IC50 [1]: 46 nM | IC50 [2]: 120 nM | IC50 (P388): 250 nM | Ratio [3]: 0.5 | Ratio [4]: 0.8

Cc1cccc2nc3cccc(C(=O)NCCCCNCCCCNCCCCNC(=O)c4cccc5nc6cccc(C)c6nc45)c3nc12
IC50 [1]: 67 nM | IC50 [2]: 290 nM | IC50 (P388): 890 nM | Ratio [3]: 0.3 | Ratio [4]: 0.9

Cc1cccc2nc3cccc(C(=O)NCCCNCCNCCCNC(=O)c4cccc5nc6cccc(C)c6nc45)c3nc12
GI50 (HT-29 [5]): 27 nM | IC50 [1]: 1.7 nM | IC50 [2]: 35 nM | GI50 (MCF7): 24 nM | GI50 [6]: 8030 nM | IC50 (P388): 740 nM | GI50 (SK-OV-3): 8890 nM | GI50 [7]: 524 nM | Ratio [3]: 0.4 | Ratio [4]: 1.3 | GI50 (CAKI-1): 1000 nM | GI50 (HCT-116): 21 nM

Cc1cccc2nc3cccc(C(=O)NCCN(C)C)c3nc12
IC50 [1]: 207 nM | IC50 [2]: 39 nM | IC50 (P388): 18 nM | Ratio [3]: 1.1 | Ratio [4]: 1.1

Cc1cccc2nc3cccc(C(=O)NCCN(C)CCN(C)CCNC(=O)c4cccc5nc6cccc(C)c6nc45)c3nc12
IC50 [1]: 5.3 nM | IC50 [2]: 20 nM | IC50 (P388): 33 nM | Ratio [3]: 0.4 | Ratio [4]: 0.6

Cc1ccc(Cl)c2nc3cccc(C(=O)NCCNCCNCCNC(=O)c4cccc5nc6c(Cl)ccc(C)c6nc45)c3nc12
IC50 [1]: 0.6 nM | IC50 [2]: 10 nM | IC50 (P388): 37 nM | Ratio [3]: 0.4 | Ratio [4]: 0.8

Cc1cccc2cc3cccc(C(=O)NCCN(C)C)c3nc12
IC50 [1]: 46 nM | IC50 [2]: 5.6 nM | Ratio [3]: 4.6 | Ratio [4]: 4.8

Cc1cccc2nc3cccc(C(=O)NCCNCCCNCCNC(=O)c4cccc5nc6cccc(C)c6nc45)c3nc12
IC50 [1]: 0.24 nM | IC50 [2]: 1.2 nM | IC50 (P388): 7.4 nM | Ratio [3]: 0.7 | Ratio [4]: 0.6

CCN(CCNC(=O)c1cccc2nc3cccc(C)c3nc12)CCN(CC)CCNC(=O)c1cccc2nc3cccc(C)c3nc12
IC50 [1]: 16 nM | IC50 [2]: 48 nM | IC50 (P388): 170 nM | Ratio [3]: 0.6 | Ratio [4]: 0.7

Cc1cccc2nc3cccc(C(=O)NCCN(C)CCCN(C)CCNC(=O)c4cccc5nc6cccc(C)c6nc45)c3nc12
GI50 (HT-29 [5]): < 10 nM | IC50 [1]: 0.08 nM | IC50 [2]: 0.3 nM | GI50 (MCF7): < 10 nM | GI50 [6]: < 0.1 nM | IC50 (P388): 1.6 nM | GI50 (SK-OV-3): < 0.1 nM | GI50 [7]: 0.29 nM | Ratio [3]: 0.4 | Ratio [4]: 0.8 | GI50 (CAKI-1): < 0.1 nM | GI50 (HCT-116): < 0.1 nM

Cc1cccc2nc3cccc(C(=O)NCCNCCNCCNC(=O)c4cccc5nc6cccc(C)c6nc45)c3nc12
IC50 [8]: 3.7 nM | IC50 (D3F): 4.4 nM | GI50 (HT-29 [5]): < 10 nM | IC50 (HT-29 [9]): 0.08 nM | IC50 [1]: 0.18 nM | IC50 [2]: 2.8 nM | IC50 (MOLT-4): 0.0062 nM | GI50 (MCF7): < 10 nM | Growth delay (Mus musculus [10]): 4 days | Growth delay (Mus musculus [11]): 7 days | Growth delay (Mus musculus [12]): 2.8 days | GI50 [6]: 15 nM | IC50 (P388): 21 nM | GI50 (SK-OV-3): < 10 nM | IC50 (U-937): 0.047 nM | GI50 [7]: 13 nM | Ratio [13]: 0.91 | Ratio [3]: 0.5 | Ratio [4]: 0.9 | GI50 (CAKI-1): < 10 nM | GI50 (HCT-116): < 10 nM | Ratio [14]: 47.1 | Growth delay (Mus musculus [15]): 2.4 days

Cc1cccc2nc3cccc(C(=O)NCCCN4CCN(CCCNC(=O)c5cccc6nc7cccc(C)c7nc56)CC4)c3nc12
IC50 [1]: 1.3 nM | IC50 [2]: 0.46 nM | IC50 (P388): 48 nM | Ratio [3]: 0.8 | Ratio [4]: 0.7

Cc1cccc2nc3cccc(C(=O)NCCN4CCN(CCNC(=O)c5cccc6nc7cccc(C)c7nc56)CC4)c3nc12
IC50 [1]: 11 nM | IC50 [2]: 12 nM | IC50 (P388): 2240 nM | Ratio [3]: 0.6 | Ratio [4]: 0.9

O=C1c2cccc3cccc(c23)C(=O)N1CCNCCCNCCN1C(=O)c2cccc3cccc(c23)C1=O [ELINAFIDE]
IC50 (HT-29 [9]): 0.15 nM | IC50 [1]: 0.7 nM | IC50 [2]: 11 nM | IC50 (MOLT-4): 0.037 nM | IC50 (P388): 1.5 nM | IC50 (U-937): 0.34 nM | Ratio [3]: 0.3 | Ratio [4]: 0.6

Cc1ccc(C)c2nc3c(C(=O)NCCNCCNCCNC(=O)c4cccc5nc6c(C)ccc(C)c6nc45)cccc3nc12
IC50 [8]: 4.5 nM | IC50 (D3F): 6.5 nM | IC50 (HT-29 [9]): 0.15 nM | IC50 [1]: 0.6 nM | IC50 [2]: 3.9 nM | IC50 (MOLT-4): 0.067 nM | Growth delay (Mus musculus [10]): 2.4 days | Growth delay (Mus musculus [11]): 4.4 days | Growth delay (Mus musculus [16]): 7.5 days | Growth delay (Mus musculus [12]): 2.8 days | IC50 (P388): 8.3 nM | IC50 (U-937): 0.52 nM | Ratio [13]: 0.77 | Ratio [3]: 0.5 | Ratio [4]: 0.6 | Ratio [14]: 30.3 | Growth delay (Mus musculus [17]): 7.8 days

Cc1cccc2nc3cccc(C(=O)NCCCCN4CCN(CCCCNC(=O)c5cccc6nc7cccc(C)c7nc56)CC4)c3nc12
IC50 [1]: 1.1 nM | IC50 [2]: 0.34 nM | IC50 (P388): 96 nM | Ratio [3]: 0.5 | Ratio [4]: 0.5

From ChEMBL document CHEMBL1134642, “Dicationic bis(9-methylphenazine-1-carboxamides): relationships between biological activity and linker chain structure for a series of potent topoisomerase targeted anticancer drugs” (J Med Chem, 2001)
